Results on two compounds are retold here after ChEMBL document CHEMBL4145466, “Design, synthesis, and biological evaluation of novel combretastatin A-4 thio derivatives as microtubule targeting agents” (Eur J Med Chem, 2018).

Data set [1] has as its system HaCaT. As to the kind of experiment: Induction of apoptosis in human HaCaT cells assessed as increase in histone-associated DNA fragments in mononucleosomes at 0.1 uM after 24 hrs by ELISA. Type of data set: cell-based. The procedure, abridged: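 HaCaT cells (2 × 10^4), grown in DMEM with 10% FBS, penicillin/streptomycin and 2 mM L-glutamine, exposed to compound (DMSO stock) for 24 h. Cells lysed, supernatant taken after centrifugation and incubated 2 h on a streptavidin-coated plate with anti-histone-biotin and anti-DNA-peroxidase. ABTS added for 30 min, A405 read. Output is enrichment factor vs control, mean ± SD of three independent experiments.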

The test system of data set [2] is HeLa. In words: Induction of apoptosis in human HeLa cells assessed as increase in histone-associated DNA fragments in mononucleosomes at 0.1 uM after 24 hrs by ELISA. Format: functional, cell-based. The procedure, abridged:
(§1)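 Cells (2 × 10^4) were incubated for 24 h at 0.1, 0.5 or 1 µM, lysed and centrifuged. Supernatants went onto a streptavidin plate with anti-histone-biotin and anti-DNA-peroxidase for 2 h, followed by ABTS for 30 min and a reading at 405 nm. Nucleosome content was expressed as an enrichment factor, as mean ± SD of three experiments.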

Data set [3] deals with MCF7. As to the kind of experiment: Induction of apoptosis in human MCF7 cells assessed as increase in histone-associated DNA fragments in mononucleosomes at 0.1 uM after 24 hrs by ELISA. Type of data set: functional, cell-based. The procedure, abridged: as §1
On the technique in general: In an ELISA, binding on a coated surface is turned into a signal by an enzyme label.

The test system of data set [4] is SK-OV-3. In words: Induction of apoptosis in human SKOV3 cells assessed as increase in histone-associated DNA fragments in mononucleosomes at 0.1 uM after 24 hrs by ELISA. Type of data set: functional, cell-based. The procedure, abridged: as §1
Data set [5] concerns A-431. In words: Induction of apoptosis in human A431 cells assessed as increase in histone-associated DNA fragments in oligonucleosomes at 0.1 uM after 24 hrs by ELISA. Type of data set: functional, cell-based. The procedure, abridged: as §1
Data set [6] concerns HeLa. As to the kind of experiment: Induction of apoptosis in human HeLa cells assessed as increase in histone-associated DNA fragments in oligonucleosomes at 0.1 uM after 24 hrs by ELISA. Type of data set: functional, cell-based. The method, boiled down:
as §1

For data set [7], the system named is SK-OV-3. As to the kind of experiment: Induction of apoptosis in human SKOV3 cells assessed as increase in histone-associated DNA fragments in oligonucleosomes at 0.1 uM after 24 hrs by ELISA. Format: functional, cell-based. The method, boiled down: as §1
In data set [8] the test system is HeLa. As to the kind of experiment: Cell cycle arrest in human HeLa cells assessed as accumulation of cells at G2/M phase at 0.1 to 1 uM after 24 hrs by propidium iodide staining-based FACS analysis. Format: functional. The method, boiled down: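 Cells were seeded at 5 × 10^5 per well in DMEM with 10% FBS and left overnight, then exposed to 0.1, 0.5 or 1 µM for 24 h. DMSO served as the negative control and 50 nM camptothecin as the positive control. Cells were trypsinized, fixed in 70% ethanol for 30 min at 4 °C, stained with 50 µg/mL PI plus 100 µg/mL RNase A for 30 min in the dark, and analysed by flow cytometry. Results are mean ± SD of three experiments, compared by ANOVA with Dunnett's test.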

Data set [9] addresses T1, Tubulin (Homo sapiens) (UniProt P68371+Q9H4B7+P0DPH7+P68366+Q13509+Q71U36+P04350+Q3ZCM7+P07437+P68363+Q9BQE3+Q6PEY2+Q13885+Q9BVA1+Q9BUF5). In words: Inhibition of tubulin polymerization in human MCF7 cells assessed as chromatin condensation at 1 uM after 24 hrs by Hoechst 33258 staining-based fluorescence microscopic analysis. Format: cell-based. The procedure, abridged: (§2)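 Cells seeded at 12.5 × 10^4 per well and exposed to 1 µM compound for 24 h. Nuclei were stained with Hoechst 33258 (10 µg/mL, 30 min, 37 °C), then fixed in 4% formaldehyde/PBS (15 min, RT). Cells were permeabilized with 1% Triton X-100, blocked with 2% BSA/PBS for 1 h, and incubated with anti-α-tubulin-FITC (1:50) overnight at 4 °C. Imaged by fluorescence microscopy.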

Data set [10] concerns the target T1, Tubulin (Homo sapiens). In words: Inhibition of tubulin polymerization in human MDA-MB-231 cells assessed as chromatin condensation at 1 uM after 24 hrs by Hoechst 33258 staining-based fluorescence microscopic analysis. Type of data set: cell-based. The procedure, abridged: as §2
For data set [11], the target named is T1, Tubulin (Homo sapiens). In words: Inhibition of tubulin polymerization in human HeLa cells assessed as chromatin condensation at 1 uM after 24 hrs by Hoechst 33258 staining-based fluorescence microscopic analysis. Format: cell-based. The method, boiled down:
as §2

For data set [12], the target named is T1, Tubulin (Homo sapiens). In words: Inhibition of tubulin polymerization in human SKOV3 cells assessed as chromatin condensation at 1 uM after 24 hrs by Hoechst 33258 staining-based fluorescence microscopic analysis. Type of data set: cell-based. The procedure, abridged: as §2
For data set [13], the target named is T1, Tubulin (Homo sapiens). As to the kind of experiment: Inhibition of tubulin polymerization in human A431 cells assessed as chromatin condensation at 1 uM after 24 hrs by Hoechst 33258 staining-based fluorescence microscopic analysis. Format: cell-based. The method, boiled down:
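Cells were seeded at 12.5 × 10^4 per well and treated at 1 µM for 24 h. They were stained with Hoechst 33258 (10 µg/mL, 30 min, 37 °C), fixed in 4% formaldehyde, permeabilized with 1% Triton X-100 and blocked in 2% BSA. Anti-α-tubulin-FITC (1:50) was applied overnight at 4 °C, and cells were imaged by fluorescence microscopy.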

Data set [14] relates to A-431. As to the kind of experiment: Induction of apoptosis in human A431 cells assessed as increase in histone-associated DNA fragments in mononucleosomes after 24 hrs by ELISA. Format: functional, cell-based. The method, boiled down: as §1
Data set [15] concerns HaCaT. In words: Induction of apoptosis in human HaCaT cells assessed as increase in histone-associated DNA fragments in mononucleosomes after 24 hrs by ELISA. Format: cell-based. The method, boiled down:
as §1

In data set [16] the test system is HeLa. In words: Induction of apoptosis in human HeLa cells assessed as increase in histone-associated DNA fragments in mononucleosomes after 24 hrs by ELISA. Format: functional, cell-based. The method, boiled down: as §1
The subject of data set [17] is MCF7. As to the kind of experiment: Induction of apoptosis in human MCF7 cells assessed as increase in histone-associated DNA fragments in mononucleosomes after 24 hrs by ELISA. Format: functional, cell-based. The method, boiled down:
as §1

In the next data set the test system is MDA-MB-231. As to the kind of experiment: Induction of apoptosis in human MDA-MB-231 cells assessed as increase in histone-associated DNA fragments in mononucleosomes after 24 hrs by ELISA. Format: functional, cell-based. The method, boiled down:
as §1

For data set [18], the system named is SK-OV-3. As to the kind of experiment: Induction of apoptosis in human SKOV3 cells assessed as increase in histone-associated DNA fragments in mononucleosomes after 24 hrs by ELISA. Type of data set: functional, cell-based. The procedure, abridged: as §1
The subject of data set [19] is HaCaT. In words: Induction of apoptosis in human HaCaT cells assessed as increase in histone-associated DNA fragments in oligonucleosomes after 24 hrs by ELISA. Type of data set: cell-based. The procedure, abridged:
as §1

Data set [20] relates to HeLa. As to the kind of experiment: Induction of apoptosis in human HeLa cells assessed as increase in histone-associated DNA fragments in oligonucleosomes after 24 hrs by ELISA. Format: functional, cell-based. The method, boiled down: as §1
Data set [21] relates to MCF7. In words: Induction of apoptosis in human MCF7 cells assessed as increase in histone-associated DNA fragments in oligonucleosomes after 24 hrs by ELISA. Type of data set: functional, cell-based. The method, boiled down:
as §1

The subject of data set [22] is SK-OV-3. In words: Induction of apoptosis in human SKOV3 cells assessed as increase in histone-associated DNA fragments in oligonucleosomes after 24 hrs by ELISA. Type of data set: functional, cell-based. The method, boiled down:
as §1

Calls of active or inactive are those of the source. The calls are words filed in the database; no cut-off is given here.

With `COc1ccc(-c2ocnc2-c2cc(OC)c(SC)c(OC)c2)cc1O`, in the data set on HaCaT [1], the Activity entry is listed as “Toxic”. The result in the data set on HeLa [2], in the data set on MCF7 [3], in the data set with SK-OV-3 [4], in the data set on A-431 [5], with HeLa [6] and with SK-OV-3 [7] was Active.

As to `COc1ccc(-c2ocnc2-c2cc(Br)c(OC)c(OC)c2)cc1SC`, the Activity result in the data set on HeLa [8], in the data set with A-431 [14], in the data set on HaCaT [15], with HeLa [16], in the data set on MCF7 [17] and with MDA-MB-231 was “Dose-dependent effect” each time. Besides, the Activity entry in the data set on SK-OV-3 [18], in the data set with HaCaT [19], in the data set on HeLa [20], with MCF7 [21] and in the data set on SK-OV-3 [22] was “Dose-dependent effect” throughout. Further, the inhibition result on Tubulin (Homo sapiens) [9], on Tubulin (Homo sapiens) [10], on Tubulin (Homo sapiens) [11], at Tubulin (Homo sapiens) [12] and on Tubulin (Homo sapiens) [13] was “Active” throughout.
